Assays:
[1] = HPLC capacity factor (k'); format: ADME
[2] = Molar potency ratio was evaluated at 37 uM
[3] = Molar potency ratio was evaluated at 107 uM
Albumin = Albumin (Bos taurus, UniProt P02769); assay: Serum albumin binding; settings: cattle
In short: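 Affinity for bovine serum albumin measured by Hummel–Dreyer method adapted for HPLC. Samples of BSA (0.25–2 g/dL) with 25 μM analogue in 0.1 M NaH2PO4, pH 7.4, were applied to an Aquapore OH-100 column equilibrated with 25 μM analogue in the same buffer. Effluent absorbance was read at 254 nm. Duplicate estimates were made at each of two BSA concentrations, usually 1 and 2 g/dL.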

[4] = molecular target: Adenosine receptor A2a (Canis lupus familiaris) (UniProt P11617); assay: Molar potency ratio was evaluated
Adenosine receptor A2a (Canis lupus familiaris), sequence (P11617 whole entry, looked up): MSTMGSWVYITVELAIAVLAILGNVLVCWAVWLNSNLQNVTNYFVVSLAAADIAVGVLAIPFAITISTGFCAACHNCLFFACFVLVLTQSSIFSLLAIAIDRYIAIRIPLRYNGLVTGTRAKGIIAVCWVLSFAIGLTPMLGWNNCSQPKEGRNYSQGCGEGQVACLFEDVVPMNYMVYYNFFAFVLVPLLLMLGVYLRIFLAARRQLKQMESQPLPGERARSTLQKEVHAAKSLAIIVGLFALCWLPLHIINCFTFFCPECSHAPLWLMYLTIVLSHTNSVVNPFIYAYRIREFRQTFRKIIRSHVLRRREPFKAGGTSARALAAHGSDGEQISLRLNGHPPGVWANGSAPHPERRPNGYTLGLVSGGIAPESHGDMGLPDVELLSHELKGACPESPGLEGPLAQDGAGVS

[5] = Ionisation constant (pKa); format: physicochemical
[6] = Molar potency ratio was evaluated at 18 uM
[7] = Molar potency ratio was evaluated at 35 uM
[8] = Molar potency ratio was evaluated at 47 uM
[9] = Maximum increase in coronary flow (percent) of N6-modified adenosines at 27 uM
[10] = Molar potency ratio was evaluated at 50 uM
[11] = Molar potency ratio was evaluated at 61 uM
[12] = Molar potency ratio was evaluated at 46 uM
[13] = Molar potency ratio was evaluated at 27 uM

Albumin, sequence (P02769 whole entry): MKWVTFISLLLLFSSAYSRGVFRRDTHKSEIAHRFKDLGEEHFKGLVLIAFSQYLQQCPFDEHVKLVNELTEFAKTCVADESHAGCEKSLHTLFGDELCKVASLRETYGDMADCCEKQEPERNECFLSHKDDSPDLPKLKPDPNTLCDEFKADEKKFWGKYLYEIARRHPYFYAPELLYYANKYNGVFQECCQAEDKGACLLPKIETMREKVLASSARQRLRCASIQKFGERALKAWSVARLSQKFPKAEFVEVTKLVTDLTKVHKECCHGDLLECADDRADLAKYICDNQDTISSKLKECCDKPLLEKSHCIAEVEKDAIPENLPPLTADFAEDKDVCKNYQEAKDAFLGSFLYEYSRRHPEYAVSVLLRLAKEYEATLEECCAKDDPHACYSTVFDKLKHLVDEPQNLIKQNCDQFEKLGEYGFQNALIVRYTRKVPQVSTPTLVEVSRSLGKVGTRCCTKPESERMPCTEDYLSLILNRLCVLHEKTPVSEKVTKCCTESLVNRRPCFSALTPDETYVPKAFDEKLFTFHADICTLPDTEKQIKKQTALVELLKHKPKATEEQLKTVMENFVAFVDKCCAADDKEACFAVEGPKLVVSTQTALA

SMILES	k' [1]	Amount bound (Albumin)	MPR [4]	further results
CC1(C)C2CCC(CNc3ncnc4c3ncn4C3O[C@H](CO)[C@@H](O)[C@H]3O)C1C2 (stereo not given in full)	21			MPR [2]: 8%
OC[C@H]1OC(n2cnc3c(OCCc4ccccc4)ncnc32)[C@H](O)[C@@H]1O (stereo not given in full)	2.36			MPR [3]: 9%
CC(CC1CCCCC1)Nc1ncnc2c1ncn2C1O[C@H](CO)[C@@H](O)[C@H]1O (stereo not given in full)	8.92	19.3 M/g	0.15	
CC(C)Nc1ncnc2c1ncn2[C@@H]1O[C@H](CO)[C@@H](O)[C@H]1O	0.54	0.41 M/g	0.71	
OC[C@H]1O[C@@H](n2cnc3c(NC4CCCCCCC4)ncnc32)[C@H](O)[C@@H]1O	8.8	10.1 M/g		MPR [2]: 12%
C[C@H](Cc1ccccc1)Nc1ncnc2c1ncn2[C@@H]1O[C@H](CO)[C@@H](O)[C@H]1O [(R)-PIA]	2.57			pKa [5]: 3.4
CC[C@@H](C)Nc1ncnc2c1ncn2[C@@H]1O[C@H](CO)[C@@H](O)[C@H]1O	0.89	0.36 M/g	0.88	pKa [5]: 3.7
OC[C@H]1OC(n2cnc3c(NC4C5C[C@H]6C[C@@H](C5)C[C@@H]4C6)ncnc32)[C@H](O)[C@@H]1O (stereo not given in full)	12.2			MPR [6]: 0
OC[C@H]1OC(n2cnc3c(NCC4CCCCC4)ncnc32)[C@H](O)[C@@H]1O (stereo not given in full)	4.67	7.1 M/g	0.14	
OC[C@H]1O[C@@H](n2cnc3c(NC4CCCCC4)ncnc32)[C@H](O)[C@@H]1O	2.12	1.3 M/g		
CCCCNc1ncnc2c1ncn2[C@@H]1O[C@H](CO)[C@@H](O)[C@H]1O	1.59	1.06 M/g	0.38	
CC(C)CNc1ncnc2c1ncn2C1O[C@H](CO)[C@@H](O)[C@H]1O (stereo not given in full)	1	0.74 M/g	0.75	
CC(C)(C)Nc1ncnc2c1ncn2C1O[C@H](CO)[C@@H](O)[C@H]1O (stereo not given in full)	2.44			MPR [7]: 7%
CCCC(CCC)Nc1ncnc2c1ncn2C1O[C@H](CO)[C@@H](O)[C@H]1O (stereo not given in full)	5.57	7.1 M/g	0.81	
OC[C@H]1O[C@@H](n2cnc3c(NC4CC5CCC4C5)ncnc32)[C@H](O)[C@@H]1O (stereo in doubt; 58)	2.64	2.09 M/g		
CCC(C)(C)Nc1ncnc2c1ncn2C1O[C@H](CO)[C@@H](O)[C@H]1O (stereo not given in full)	4.28			MPR [8]: 12%
OC[C@H]1O[C@@H](n2cnc3c(N[C@H]4C[C@@H]4c4ccccc4)ncnc32)[C@H](O)[C@@H]1O	2.36		0.7	
OC[C@H]1O[C@@H](n2cnc3c(NC4CCC4)ncnc32)[C@H](O)[C@@H]1O	0.2		1.6	
CN(Nc1ncnc2c1ncn2C1O[C@H](CO)[C@@H](O)[C@H]1O)c1ccccc1 (stereo not given in full)	0.93		1.8	
C[C@@H](Nc1ncnc2c1ncn2[C@@H]1O[C@H](CO)[C@@H](O)[C@H]1O)c1ccccc1	1.64		0.52	pKa [5]: 3.3
CC(C)(Nc1ncnc2c1ncn2C1O[C@H](CO)[C@@H](O)[C@H]1O)c1ccccc1 (stereo not given in full)	4.45			max coronary flow increase [9]: 7%
CC[C@@H](CO)Nc1ncnc2c1ncn2[C@@H]1O[C@H](CO)[C@@H](O)[C@H]1O	0.52		0.12	
NCCNc1ncnc2c1ncn2C1O[C@H](CO)[C@@H](O)[C@H]1O (stereo not given in full)	0.11		0.072	
CC(C)(CCc1ccccc1)Nc1ncnc2c1ncn2C1O[C@H](CO)[C@@H](O)[C@H]1O (stereo not given in full)	18.7			MPR [10]: 4%
OC[C@H]1O[C@@H](n2cnc3c(NC4C5CCC4CC5)ncnc32)[C@H](O)[C@@H]1O (stereo not given in full)	3.5		0.39	

SMILES	k' [1]	Amount bound (Albumin)	MPR [4]	further results
OC[C@H]1OC(n2cnc3c(NCC4CC4)ncnc32)[C@H](O)[C@@H]1O (stereo not given in full)	0.71		0.58	
CC[C@H](C)Nc1ncnc2c1ncn2C1O[C@H](CO)[C@@H](O)[C@H]1O (single isomer, unassigned)	0.96	0.53 M/g	2.6	
C[C@@H](CO)Nc1ncnc2c1ncn2C1O[C@H](CO)[C@@H](O)[C@H]1O (stereo not given in full)	0.28		0.098	
OC[C@H]1O[C@@H](n2cnc3c(NC4CCCCCC4)ncnc32)[C@H](O)[C@@H]1O	4.04	3.4 M/g	0.18	
C[C@@H](CCc1ccccc1)Nc1ncnc2c1ncn2[C@@H]1O[C@H](CO)[C@@H](O)[C@H]1O	6.47		0.05	
CC(C)(C)CCNc1ncnc2c1ncn2C1O[C@H](CO)[C@@H](O)[C@H]1O (stereo not given in full)	4.71		0.084	
CCCCC(C)Nc1ncnc2c1ncn2C1O[C@H](CO)[C@@H](O)[C@H]1O (stereo not given in full)	4.46		0.56	
CNc1ncnc2c1ncn2[C@@H]1O[C@H](CO)[C@@H](O)[C@H]1O	0.07		0.05	
COc1ncnc2c1ncn2[C@@H]1O[C@H](CO)[C@@H](O)[C@@H]1O	0.16		0.004	
CCC(CC)Nc1ncnc2c1ncn2C1O[C@H](CO)[C@@H](O)[C@H]1O (stereo not given in full)	1.64	0.78 M/g	4	pKa [5]: 3.3
CCNc1ncnc2c1ncn2C1O[C@H](CO)[C@@H](O)[C@H]1O (stereo not given in full)	0.29		0.15	
OC[C@H]1O[C@@H](n2cnc3c(NCCc4ccccc4)ncnc32)[C@H](O)[C@@H]1O	1.77		2	pKa [5]: 3.6
CCCC(C)Nc1ncnc2c1ncn2C1O[C@H](CO)[C@@H](O)[C@H]1O (stereo not given in full)	2.38		1.1	
OC[C@H]1O[C@@H](n2cnc3c(NC4CCCC4)ncnc32)[C@H](O)[C@@H]1O [N6-CYCLOPENTYLADENOSINE]	1.25		1.8	
OCCNc1ncnc2c1ncn2C1O[C@H](CO)[C@@H](O)[C@H]1O (stereo not given in full)	0.14	0.53 M/g	0.14	
OC[C@H]1OC(n2cnc3c(NC(c4ccccc4)c4ccccc4)ncnc32)[C@H](O)[C@@H]1O (stereo not given in full)	6.11			MPR [11]: 27%
C[C@@H](Nc1ncnc2c1ncn2[C@@H]1O[C@H](CO)[C@@H](O)[C@H]1O)[C@H](O)c1ccccc1	0.96		1.8	
C[C@H](Nc1ncnc2c1ncn2[C@@H]1O[C@H](CO)[C@@H](O)[C@H]1O)c1ccccc1	1.89		0.2	
C#CCNc1ncnc2c1ncn2C1O[C@H](CO)[C@@H](O)[C@H]1O (stereo not given in full)	0.21		0.23	
CC1(Nc2ncnc3c2ncn3C2O[C@H](CO)[C@@H](O)[C@H]2O)CCCCC1 (stereo not given in full)	9.29			MPR [12]: 5%
CC(C)C(Nc1ncnc2c1ncn2C1O[C@H](CO)[C@@H](O)[C@H]1O)C(C)C (stereo not given in full)	1	2.97 M/g	0.75	
CC(C)(C)CNc1ncnc2c1ncn2C1O[C@H](CO)[C@@H](O)[C@H]1O (stereo not given in full)	2.5		0.064	
OC[C@H]1OC(n2cnc3c(NC45C[C@H]6C[C@@H](C4)C[C@@H](C5)C6)ncnc32)[C@H](O)[C@@H]1O (stereo not given in full)	19.6			MPR [13]: 0
OC[C@H]1O[C@@H](n2cnc3c(N[C@@H]4C[C@H]4c4ccccc4)ncnc32)[C@H](O)[C@@H]1O	2.43		0.31	
